# Source: ChEMBL document CHEMBL3588826, “Chimeric derivatives of functionalized amino acids and α-aminoamides: compounds with anticonvulsant activity in seizure models and inhibitory actions on central, peripheral, and cardiac isoforms of voltage-gated sodium channels” (Bioorg Med Chem, 2015)
# Calls of active or inactive are those of the source. The rule behind the calls is not given here.
# Legend:
# [1] = Protective index, ratio of TD50 for neurotoxicity in ip dosed albino Carworth Farms No. 1 mouse to ED50 for anticonvulsant activity in ip dosed MES albino Carworth Farms No. 1 mouse model; format: toxicity, organism-based; settings: in vivo, read-out: Ratio TD50/ED50
# How it was run: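 Male albino Carworth Farms No. 1 mice were dosed ip. Protective index = TD50/ED50, the ED50 taken from the ip maximal electroshock test.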
# Rattus norvegicus [2] = assay: Anticonvulsant activity in po dosed albino Sprague-Dawley rat measured at 2 hrs by maximal electroshock seizure test; format: functional
# How it was run: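 Screened under the NIH anticonvulsant program in male albino Carworth Farms No. 1 mice (ip) and male albino Sprague-Dawley rats (ip or oral). Protection tested by maximal electroshock or 6 Hz (32 mA) psychomotor stimulation.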
# [3] = Behavioural toxicity in ip dosed albino Sprague-Dawley rat measured at 2 hrs; format: organism-based; settings: in vivo
# [4] = Inhibition of voltage-gated sodium channel in mouse CAD cells assessed as transition of channels to slow-inactivated state measured at +20 mV by whole cell patch-clamp electrophysiology; format: cell-based
# How it was run: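 CAD cells were grown in Ham's F12/DMEM with 10% FBS at 37 °C and 5% CO2, then recorded by whole-cell voltage clamp at room temperature. A concentration range of compound was tested versus 0.1% DMSO. Slow inactivation was measured at −50 and +20 mV, and IC50 was derived from concentration-response curves.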
# CAD = assay: Effect on steady state activation of voltage-gated sodium channel in mouse CAD cells at 100 nM to 1 uM by whole cell patch-clamp electrophysiology; format: cell-based
# How it was run: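 CAD cells were recorded by whole-cell voltage clamp at room temperature with several compound concentrations versus 0.1% DMSO. Activation was assessed from conductance, G = I/(Vm − Vrev), versus command voltage. V1/2 and slope were taken from Boltzmann fits to individual recordings and averaged.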
# [5] = molecular target: Sodium channel protein type 3 subunit alpha (Rattus norvegicus) (UniProt P08104); assay: Inhibition of rat Nav1.3 expressed in HEK293 cells assessed as transition of channels to slow-inactivated state at 10 uM measured at -50 mV by whole cell patch-clamp electrophysiology; format: cell-based
# How it was run: (§1)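 HEK293 cells stably expressing hNav1.1, rNav1.3, hNav1.7 or hNav1.5 were grown in DMEM with 10% FBS. Recordings were whole-cell voltage clamp at room temperature, with 10 μM compound versus 0.1% DMSO. Slow inactivation at −50 mV was calculated as 1 minus normalized peak INa. Nav1.5 used hyperpolarized protocols. Data are from 5–6 cells.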
# [6] = molecular target: Sodium channel protein type 5 subunit alpha (Homo sapiens, UniProt Q14524); assay: Inhibition of human Nav1.5 expressed in HEK293 cells assessed as transition of channels to slow-inactivated state at 10 uM measured at -50 mV by whole cell patch-clamp electrophysiology; format: cell-based; settings: hek293, 10 µM; how it was run: as §1
# [7] = molecular target: Sodium channel protein type 9 subunit alpha (Homo sapiens) (UniProt Q15858); assay: Inhibition of human Nav1.7 expressed in HEK293 cells assessed as half-maximal voltage for steady state activation at 10 uM by whole cell patch-clamp electrophysiology (reference value: -27.13 +/-4.01 mV); format: cell-based
# Cytochrome P450 1A2 = molecular target: T1, Cytochrome P450 1A2 (Homo sapiens, UniProt P05177); assay: Inhibition of human CYP1A2 at 10 uM; format: ADME
# T1 sequence (P05177 whole entry): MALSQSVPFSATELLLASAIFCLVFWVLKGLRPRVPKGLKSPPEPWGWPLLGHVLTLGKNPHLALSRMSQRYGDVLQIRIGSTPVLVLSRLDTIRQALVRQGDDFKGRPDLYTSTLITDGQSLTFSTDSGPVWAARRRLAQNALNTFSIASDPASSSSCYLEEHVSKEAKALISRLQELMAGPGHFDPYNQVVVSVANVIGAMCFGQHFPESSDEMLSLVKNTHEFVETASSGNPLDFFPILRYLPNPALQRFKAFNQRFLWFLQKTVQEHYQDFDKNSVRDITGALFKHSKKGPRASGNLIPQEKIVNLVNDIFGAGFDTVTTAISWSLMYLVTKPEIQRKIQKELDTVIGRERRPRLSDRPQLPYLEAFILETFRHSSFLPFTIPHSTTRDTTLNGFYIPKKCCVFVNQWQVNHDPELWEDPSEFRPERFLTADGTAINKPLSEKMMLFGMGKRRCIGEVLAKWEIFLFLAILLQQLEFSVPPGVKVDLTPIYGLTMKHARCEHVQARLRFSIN
# How it was run: (§2)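 Test compound at 10 μM against a human CYP450 panel (CYP1A2, 2B6, 2C8, 2C9, 2C19, 2D6, 3A4/5). Direct inhibition was measured, and time-dependent inhibition was measured after a 30-min preincubation.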
# Cytochrome P450 2B6 = molecular target: T2, Cytochrome P450 2B6 (Homo sapiens, UniProt P20813); assay: Inhibition of human CYP2B6 at 10 uM; format: ADME; how it was run: as §2
# T2 sequence (P20813 whole entry): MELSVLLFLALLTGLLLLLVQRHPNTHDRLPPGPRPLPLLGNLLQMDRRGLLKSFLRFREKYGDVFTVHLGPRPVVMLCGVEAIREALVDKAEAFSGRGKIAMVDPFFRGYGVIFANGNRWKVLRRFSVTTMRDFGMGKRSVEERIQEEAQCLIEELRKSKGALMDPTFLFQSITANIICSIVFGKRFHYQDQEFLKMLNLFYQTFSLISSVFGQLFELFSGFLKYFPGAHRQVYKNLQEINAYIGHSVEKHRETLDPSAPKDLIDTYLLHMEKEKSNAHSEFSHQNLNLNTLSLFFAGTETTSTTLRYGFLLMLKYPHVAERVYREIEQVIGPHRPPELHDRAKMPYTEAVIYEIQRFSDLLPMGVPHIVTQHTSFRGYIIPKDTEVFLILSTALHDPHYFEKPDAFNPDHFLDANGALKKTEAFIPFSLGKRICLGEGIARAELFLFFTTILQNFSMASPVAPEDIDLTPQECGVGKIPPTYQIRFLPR
# Cytochrome P450 2D6 = Cytochrome P450 2D6 (Homo sapiens, UniProt P10635); assay: Inhibition of human CYP2D6 at 10 uM; format: ADME; how it was run: as §2
# Cytochrome P450 3A4 = Cytochrome P450 3A4 (Homo sapiens, UniProt P08684); assay: Inhibition of human CYP3A4 at 10 uM; format: ADME; how it was run: as §2
# Rattus norvegicus [8] = assay: Bioavailability in Sprague-Dawley rat at 5 mg/kg, iv and 20 mg/kg, po; format: ADME, organism-based; settings: in vivo
# How it was run: (§3)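 Pharmacokinetics in Sprague-Dawley rats given a single iv dose of 5 mg/kg or an oral dose of 20 mg/kg.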
# [9] = Half life in Sprague-Dawley rat at 20 mg/kg, po; format: ADME, organism-based; settings: in vivo; how it was run: as §3
# Rattus norvegicus [10] = assay: Toxicity in po dosed Sprague-Dawley rat assessed as coordination in gait administered via gavage; format: organism-based; settings: in vivo
# How it was run: (§4)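 Non-GLP 7-day repeated-dose study in female Sprague-Dawley rats given oral gavage at 20, 60 and 180 mg/kg/day. Endpoints were weight bearing, gait coordination, respiratory rate, relative organ weights, clinical chemistry and gross pathology, with NOAEL determined.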
# Rattus norvegicus [11] = assay: Toxicity in po dosed Sprague-Dawley rat assessed as increase in liver weight administered via gavage; format: organism-based; settings: in vivo
# How it was run: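 Non-GLP repeated-dose study: female Sprague-Dawley rats given compound by oral gavage once daily for 7 days at 20, 60 and 180 mg/kg/day. Endpoints included weight bearing, gait coordination, respiratory rate, relative organ weights (liver, spleen, thymus), clinical chemistry and gross pathology; NOAEL derived.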
# Rattus norvegicus [12] = assay: Toxicity in po dosed Sprague-Dawley rat assessed as decrease in spleen weight administered via gavage; format: organism-based; settings: in vivo; how it was run: as §4
# Chain of Sodium channel protein type 3 subunit alpha (Rattus norvegicus) (P08104 whole entry): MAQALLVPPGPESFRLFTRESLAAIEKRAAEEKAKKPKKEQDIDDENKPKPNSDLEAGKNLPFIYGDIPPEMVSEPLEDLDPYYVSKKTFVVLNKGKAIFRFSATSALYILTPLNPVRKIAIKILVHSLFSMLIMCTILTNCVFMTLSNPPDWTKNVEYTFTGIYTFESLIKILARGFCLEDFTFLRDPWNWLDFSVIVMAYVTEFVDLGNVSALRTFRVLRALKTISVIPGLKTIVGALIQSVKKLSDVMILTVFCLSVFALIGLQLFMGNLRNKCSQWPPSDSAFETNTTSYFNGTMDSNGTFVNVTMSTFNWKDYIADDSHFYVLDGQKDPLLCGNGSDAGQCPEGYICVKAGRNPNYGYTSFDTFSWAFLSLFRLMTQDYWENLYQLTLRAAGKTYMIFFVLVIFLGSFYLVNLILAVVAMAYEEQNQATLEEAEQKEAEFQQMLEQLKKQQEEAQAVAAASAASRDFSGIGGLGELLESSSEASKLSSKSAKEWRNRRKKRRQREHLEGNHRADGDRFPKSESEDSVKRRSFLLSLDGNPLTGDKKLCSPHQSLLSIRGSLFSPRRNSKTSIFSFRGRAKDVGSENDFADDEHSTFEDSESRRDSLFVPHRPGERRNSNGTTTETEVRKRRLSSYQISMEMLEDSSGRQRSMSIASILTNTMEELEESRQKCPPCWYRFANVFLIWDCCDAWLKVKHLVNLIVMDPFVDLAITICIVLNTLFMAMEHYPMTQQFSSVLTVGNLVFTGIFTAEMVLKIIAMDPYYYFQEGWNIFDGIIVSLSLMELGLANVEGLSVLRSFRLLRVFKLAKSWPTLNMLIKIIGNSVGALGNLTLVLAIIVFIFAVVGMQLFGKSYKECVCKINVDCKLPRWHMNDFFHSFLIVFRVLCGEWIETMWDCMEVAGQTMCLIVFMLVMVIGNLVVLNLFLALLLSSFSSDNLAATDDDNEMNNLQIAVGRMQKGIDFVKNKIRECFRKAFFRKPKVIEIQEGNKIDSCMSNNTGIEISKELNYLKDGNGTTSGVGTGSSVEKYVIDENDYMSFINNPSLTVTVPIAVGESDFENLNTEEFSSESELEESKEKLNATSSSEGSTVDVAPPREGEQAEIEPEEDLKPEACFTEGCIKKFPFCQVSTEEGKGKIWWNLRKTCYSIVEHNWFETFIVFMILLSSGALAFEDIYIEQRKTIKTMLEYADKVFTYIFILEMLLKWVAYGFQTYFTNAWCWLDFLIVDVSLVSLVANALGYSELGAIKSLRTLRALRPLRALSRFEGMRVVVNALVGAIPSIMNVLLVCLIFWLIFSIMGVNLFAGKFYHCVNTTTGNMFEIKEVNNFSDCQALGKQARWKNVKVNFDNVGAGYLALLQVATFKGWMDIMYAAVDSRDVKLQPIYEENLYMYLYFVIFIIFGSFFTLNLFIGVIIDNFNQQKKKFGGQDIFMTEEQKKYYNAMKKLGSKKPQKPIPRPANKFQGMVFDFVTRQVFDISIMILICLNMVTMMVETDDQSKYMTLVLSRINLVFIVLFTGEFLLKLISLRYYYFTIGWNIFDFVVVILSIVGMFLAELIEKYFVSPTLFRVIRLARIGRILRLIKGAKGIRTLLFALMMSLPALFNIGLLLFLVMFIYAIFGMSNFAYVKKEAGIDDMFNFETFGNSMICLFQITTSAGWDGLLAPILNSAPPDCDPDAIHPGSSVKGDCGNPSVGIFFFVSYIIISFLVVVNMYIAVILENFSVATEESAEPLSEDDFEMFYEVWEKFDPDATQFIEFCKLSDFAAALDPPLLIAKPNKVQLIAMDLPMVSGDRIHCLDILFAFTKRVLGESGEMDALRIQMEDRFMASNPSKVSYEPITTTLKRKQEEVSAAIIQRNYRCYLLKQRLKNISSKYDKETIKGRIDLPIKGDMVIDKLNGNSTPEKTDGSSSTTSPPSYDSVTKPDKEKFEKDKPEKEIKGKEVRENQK
# Chain of Sodium channel protein type 9 subunit alpha (Homo sapiens) (Q15858 whole entry, looked up): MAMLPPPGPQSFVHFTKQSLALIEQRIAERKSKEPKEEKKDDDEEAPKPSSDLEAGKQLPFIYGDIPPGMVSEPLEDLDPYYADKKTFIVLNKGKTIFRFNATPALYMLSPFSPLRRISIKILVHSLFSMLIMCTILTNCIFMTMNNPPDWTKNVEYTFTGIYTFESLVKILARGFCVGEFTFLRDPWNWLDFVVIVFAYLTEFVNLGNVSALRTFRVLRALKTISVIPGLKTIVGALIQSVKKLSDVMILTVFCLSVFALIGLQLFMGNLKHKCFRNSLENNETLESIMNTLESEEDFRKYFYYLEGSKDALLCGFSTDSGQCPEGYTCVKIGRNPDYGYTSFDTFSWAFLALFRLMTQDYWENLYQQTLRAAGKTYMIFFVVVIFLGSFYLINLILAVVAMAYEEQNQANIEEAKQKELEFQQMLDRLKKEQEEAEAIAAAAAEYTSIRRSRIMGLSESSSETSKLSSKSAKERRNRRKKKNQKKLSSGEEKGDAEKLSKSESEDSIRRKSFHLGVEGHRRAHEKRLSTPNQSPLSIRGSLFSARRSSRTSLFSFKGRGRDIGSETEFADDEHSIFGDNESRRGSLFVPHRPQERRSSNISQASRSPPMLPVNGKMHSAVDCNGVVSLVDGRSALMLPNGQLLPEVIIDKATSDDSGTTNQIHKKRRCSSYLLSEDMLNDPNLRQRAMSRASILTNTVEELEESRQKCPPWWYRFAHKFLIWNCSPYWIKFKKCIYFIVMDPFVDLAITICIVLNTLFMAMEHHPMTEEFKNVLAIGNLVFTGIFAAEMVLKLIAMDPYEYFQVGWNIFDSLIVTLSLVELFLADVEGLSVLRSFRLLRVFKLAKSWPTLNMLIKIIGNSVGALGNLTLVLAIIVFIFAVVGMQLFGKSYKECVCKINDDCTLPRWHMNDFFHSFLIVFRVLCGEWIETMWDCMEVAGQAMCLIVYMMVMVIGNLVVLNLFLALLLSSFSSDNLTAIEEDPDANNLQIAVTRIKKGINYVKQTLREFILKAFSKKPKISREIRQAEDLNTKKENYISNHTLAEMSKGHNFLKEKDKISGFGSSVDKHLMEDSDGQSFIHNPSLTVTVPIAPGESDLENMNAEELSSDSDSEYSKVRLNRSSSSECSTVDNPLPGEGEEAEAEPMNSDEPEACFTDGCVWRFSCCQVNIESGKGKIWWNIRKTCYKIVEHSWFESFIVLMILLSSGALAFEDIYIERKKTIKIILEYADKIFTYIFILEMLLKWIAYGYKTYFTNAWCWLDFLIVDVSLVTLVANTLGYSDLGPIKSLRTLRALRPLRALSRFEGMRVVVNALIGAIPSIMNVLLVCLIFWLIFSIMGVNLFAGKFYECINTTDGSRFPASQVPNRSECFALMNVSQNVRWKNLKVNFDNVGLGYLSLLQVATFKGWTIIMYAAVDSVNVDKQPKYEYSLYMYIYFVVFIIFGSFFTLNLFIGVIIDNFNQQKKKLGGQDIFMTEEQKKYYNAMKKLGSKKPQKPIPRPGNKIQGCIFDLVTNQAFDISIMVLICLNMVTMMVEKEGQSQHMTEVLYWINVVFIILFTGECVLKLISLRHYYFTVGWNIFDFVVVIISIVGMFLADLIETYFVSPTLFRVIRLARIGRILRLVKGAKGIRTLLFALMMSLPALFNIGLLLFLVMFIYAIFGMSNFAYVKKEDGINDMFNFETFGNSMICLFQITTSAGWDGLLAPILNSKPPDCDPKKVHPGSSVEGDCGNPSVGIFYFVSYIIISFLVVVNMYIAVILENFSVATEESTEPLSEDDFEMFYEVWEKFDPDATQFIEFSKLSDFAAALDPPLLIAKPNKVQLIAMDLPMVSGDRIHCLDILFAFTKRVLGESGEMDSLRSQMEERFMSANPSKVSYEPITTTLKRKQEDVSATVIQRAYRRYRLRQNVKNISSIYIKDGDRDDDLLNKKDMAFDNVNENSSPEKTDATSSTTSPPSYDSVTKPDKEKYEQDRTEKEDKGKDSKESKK
# Chain of Cytochrome P450 2D6 (P10635 whole entry): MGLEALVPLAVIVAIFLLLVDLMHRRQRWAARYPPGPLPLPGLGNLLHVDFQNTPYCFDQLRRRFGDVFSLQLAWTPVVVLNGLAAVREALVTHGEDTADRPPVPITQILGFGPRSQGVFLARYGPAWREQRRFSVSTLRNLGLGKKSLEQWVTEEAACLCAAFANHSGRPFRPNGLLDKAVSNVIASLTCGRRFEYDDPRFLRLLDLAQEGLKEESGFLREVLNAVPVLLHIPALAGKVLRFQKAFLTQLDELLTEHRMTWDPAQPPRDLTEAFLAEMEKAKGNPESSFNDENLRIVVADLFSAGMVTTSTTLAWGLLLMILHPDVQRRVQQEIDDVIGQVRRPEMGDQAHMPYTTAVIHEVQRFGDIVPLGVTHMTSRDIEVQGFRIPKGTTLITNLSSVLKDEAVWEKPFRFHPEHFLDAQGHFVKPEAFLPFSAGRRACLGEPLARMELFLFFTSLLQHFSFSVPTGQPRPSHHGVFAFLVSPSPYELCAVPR
# Chain of Cytochrome P450 3A4 (P08684 whole entry): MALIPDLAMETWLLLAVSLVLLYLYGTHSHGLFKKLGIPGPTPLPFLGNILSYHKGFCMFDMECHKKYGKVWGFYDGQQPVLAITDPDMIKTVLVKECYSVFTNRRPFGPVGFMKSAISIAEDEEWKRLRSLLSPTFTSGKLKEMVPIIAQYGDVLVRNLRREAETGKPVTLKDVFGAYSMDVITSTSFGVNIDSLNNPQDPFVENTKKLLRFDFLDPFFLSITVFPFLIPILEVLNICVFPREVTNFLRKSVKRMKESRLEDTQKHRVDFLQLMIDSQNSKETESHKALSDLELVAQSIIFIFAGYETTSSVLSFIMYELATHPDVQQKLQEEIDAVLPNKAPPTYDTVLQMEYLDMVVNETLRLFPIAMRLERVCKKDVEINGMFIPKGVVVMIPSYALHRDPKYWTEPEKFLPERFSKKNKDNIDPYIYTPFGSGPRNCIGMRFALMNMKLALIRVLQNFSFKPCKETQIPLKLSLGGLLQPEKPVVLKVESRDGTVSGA
structure (smiles),measurement,setting,value
COC[C@@H](NC(C)=O)C(=O)NCc1ccc(Oc2cccc(OC(F)(F)F)c2)cc1,selectivity ratio,[1],6.2
same,ED50,Rattus norvegicus [2],8.3 mg/kg
same,TD50 at 2 h,[3],54 mg/kg
same,IC50,[4],640 nM
same,Activity,CAD,inactive
same,inhibition,[5],Active
same,inhibition (INH),[6],Active
same,V1/2,[7],-25 mV
same,inhibition (INH),Cytochrome P450 1A2,Not Active
same,inhibition (INH),Cytochrome P450 2B6,Not Active
same,inhibition (INH),Cytochrome P450 2D6,Not Active
same,inhibition (INH),Cytochrome P450 3A4,Not Active
same,F,Rattus norvegicus [8],92%
same,half-life,[9],278 min
same,Activity,Rattus norvegicus [10],Toxic
same,Activity,Rattus norvegicus [11],Toxic
same,Activity,Rattus norvegicus [12],Toxic
